In ChEMBL document CHEMBL1143997, “Further structural optimization of cis-(6-benzhydryl-piperidin-3-yl)-benzylamine and 1,4-diazabicyclo[3.3.1]nonane derivatives by introducing an exocyclic hydroxyl group: interaction with dopamine, serotonin, and norepinephrine transporters” (Bioorg Med Chem, 2008):

Key:
[1] = biological target: T1, Sodium-dependent dopamine transporter (Rattus norvegicus, UniProt P23977); experiment: Displacement of [3H]WIN-from DAT in rat striatum
Outline: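 Compounds dissolved in DMSO, diluted in 10% DMSO, final 0.5% DMSO. At least five concentrations in triplicate spaced around IC50. IC50 from nonlinear curve fitting, converted to Ki by Cheng-Prusoff. Mean ± SEM of 3–8 independent experiments.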

Rattus norvegicus [2] = species: Rattus norvegicus; experiment: Ratio of Ki for NET to Ki for DAT in rat brain; assay type: tissue-based
[3] = biological target: Sodium-dependent dopamine transporter (Rattus norvegicus) (UniProt P23977); experiment: Ratio of [3H]DA uptake to [3H]WIN-binding to DAT in rat brain; assay type: tissue-based
Rattus norvegicus [4] = species: Rattus norvegicus; experiment: Ratio of Ki for SERT to Ki for DAT in rat brain; assay type: tissue-based
[5] = biological target: Norepinephrine transporter (Rattus norvegicus, UniProt Q9WTR4); experiment: Inhibition of [3H]NE uptake in NET in rat cerebral cortex; assay type: tissue-based
[6] = biological target: Sodium-dependent serotonin transporter (Rattus norvegicus, UniProt P31652); experiment: Inhibition of [3H]5HT uptake in SERT in rat cerebral cortex; assay type: tissue-based
Outline: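 Rat cerebral cortex; [3H]5-HT accumulation measured. Nonspecific uptake defined with 10 uM citalopram. Compounds dissolved in DMSO, final 0.5% DMSO. At least five triplicate concentrations spaced around IC50. Nonlinear fit, with Ki by Cheng-Prusoff. Mean ± SEM of 3–8 independent experiments in triplicate.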

[7] = biological target: T1, Sodium-dependent dopamine transporter; experiment: Inhibition of [3H]dopamine uptake in DAT in rat striatum; assay type: tissue-based
Outline: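 Rat striatal tissue; [3H]DA accumulation measured. Nonspecific uptake defined with 100 uM cocaine. Compounds dissolved in DMSO, final 0.5% DMSO. At least five triplicate concentrations spaced around IC50. Nonlinear curve fit, with Ki from Cheng-Prusoff. Mean ± SEM of 3–8 independent experiments done in triplicate.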

Sequence of Norepinephrine transporter (Q9WTR4 whole entry): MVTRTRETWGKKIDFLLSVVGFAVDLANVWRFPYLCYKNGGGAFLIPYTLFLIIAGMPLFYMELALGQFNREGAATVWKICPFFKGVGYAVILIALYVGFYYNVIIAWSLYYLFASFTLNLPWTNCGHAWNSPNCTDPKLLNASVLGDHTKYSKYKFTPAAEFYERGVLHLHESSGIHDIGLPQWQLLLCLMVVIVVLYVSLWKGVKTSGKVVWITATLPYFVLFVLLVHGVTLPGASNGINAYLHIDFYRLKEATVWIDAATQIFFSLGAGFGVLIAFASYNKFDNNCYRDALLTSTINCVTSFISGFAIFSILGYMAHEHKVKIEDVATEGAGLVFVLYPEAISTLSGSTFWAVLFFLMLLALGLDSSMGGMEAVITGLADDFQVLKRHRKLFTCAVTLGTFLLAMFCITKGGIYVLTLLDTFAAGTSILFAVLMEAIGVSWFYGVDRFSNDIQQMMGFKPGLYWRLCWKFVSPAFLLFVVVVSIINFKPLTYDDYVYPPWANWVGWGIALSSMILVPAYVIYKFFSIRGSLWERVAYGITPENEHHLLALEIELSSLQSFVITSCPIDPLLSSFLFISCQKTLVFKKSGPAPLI
Sequence of Sodium-dependent serotonin transporter (P31652 whole entry): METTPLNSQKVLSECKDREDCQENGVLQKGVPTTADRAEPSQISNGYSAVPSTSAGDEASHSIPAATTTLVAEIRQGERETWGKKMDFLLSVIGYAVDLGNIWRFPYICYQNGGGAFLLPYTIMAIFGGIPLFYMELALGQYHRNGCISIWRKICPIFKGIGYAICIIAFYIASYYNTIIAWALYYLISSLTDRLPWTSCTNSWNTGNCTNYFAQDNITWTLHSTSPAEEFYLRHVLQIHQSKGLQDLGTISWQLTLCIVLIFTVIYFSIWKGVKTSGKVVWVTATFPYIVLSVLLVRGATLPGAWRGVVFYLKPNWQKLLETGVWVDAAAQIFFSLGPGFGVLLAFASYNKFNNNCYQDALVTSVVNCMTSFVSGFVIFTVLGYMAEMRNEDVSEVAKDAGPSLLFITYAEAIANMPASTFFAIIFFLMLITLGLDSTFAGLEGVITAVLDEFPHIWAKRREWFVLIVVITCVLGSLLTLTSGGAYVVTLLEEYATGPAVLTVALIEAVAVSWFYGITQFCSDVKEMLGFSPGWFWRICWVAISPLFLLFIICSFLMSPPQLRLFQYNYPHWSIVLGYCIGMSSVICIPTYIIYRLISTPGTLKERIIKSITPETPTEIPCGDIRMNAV
Sequence of Sodium-dependent dopamine transporter (Rattus norvegicus) (P23977 whole entry): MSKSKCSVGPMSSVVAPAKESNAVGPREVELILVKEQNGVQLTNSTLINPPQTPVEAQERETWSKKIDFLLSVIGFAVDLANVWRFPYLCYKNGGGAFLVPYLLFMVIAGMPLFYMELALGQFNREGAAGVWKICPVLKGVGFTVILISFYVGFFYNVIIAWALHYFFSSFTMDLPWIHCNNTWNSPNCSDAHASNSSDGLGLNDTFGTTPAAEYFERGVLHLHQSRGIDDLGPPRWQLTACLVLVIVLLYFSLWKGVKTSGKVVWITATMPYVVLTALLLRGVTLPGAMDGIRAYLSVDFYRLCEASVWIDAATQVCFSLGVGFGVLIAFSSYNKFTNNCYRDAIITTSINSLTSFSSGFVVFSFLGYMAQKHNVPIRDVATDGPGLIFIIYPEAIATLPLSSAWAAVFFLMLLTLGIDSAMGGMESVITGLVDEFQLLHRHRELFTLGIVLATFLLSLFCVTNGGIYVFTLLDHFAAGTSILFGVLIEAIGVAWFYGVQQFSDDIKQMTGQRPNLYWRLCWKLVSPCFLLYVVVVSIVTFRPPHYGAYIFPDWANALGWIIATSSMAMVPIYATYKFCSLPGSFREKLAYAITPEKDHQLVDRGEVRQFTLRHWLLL
T1 sequence (P23977 whole entry): as above

Q: What does the source list for O[C@H](CN[C@H]1CC[C@@H](C(c2ccccc2)c2ccccc2)NC1)Cc1ccccc1?
A: Ki [1]: 0.0289 µM; Ratio Ki (Rattus norvegicus [2]): 9.1; Ratio Ki [3]: 0.87; Ratio Ki (Rattus norvegicus [4]): 103; Ki [5]: 0.231 µM; Ki [6]: 2.6 µM

Q: For O[C@@H](CN1CCN2C[C@@H]1CC[C@H]2C(c1ccccc1)c1ccccc1)c1ccc(F)cc1, which Ki [1] is on record?
A: 0.142 µM

Q: What about the Ratio Ki (Rattus norvegicus [2]) of the same compound?
A: 4.7

Q: What about the Ratio Ki [3] of the same compound?
A: 0.46

Q: What about the Ratio Ki (Rattus norvegicus [4]) of the same compound?
A: 111

Q: What about the Ki [5] of the same compound?
A: 0.319 µM

Q: What about the Ki [7] of the same compound?
A: 0.0665 µM

Q: And the Ki [6]?
A: 7.41 µM

Q: For O[C@@H](CN1CCN2C[C@@H]1CC[C@H]2C(c1ccccc1)c1ccccc1)c1ccccc1, which Ki [1] is on record?
A: 0.228 µM

Q: What about the Ratio Ki (Rattus norvegicus [2]) of the same compound?
A: 4.6

Q: And the Ratio Ki [3]?
A: 0.89

Q: And the Ratio Ki (Rattus norvegicus [4])?
A: 63.2

Q: And the Ki [5]?
A: 0.954 µM

Q: And the Ki [7]?
A: 0.204 µM

Q: What about the Ki [6] of the same compound?
A: 12.9 µM

Q: Which results are given for O[C@H](CN1CCN2C[C@@H]1CC[C@H]2C(c1ccccc1)c1ccccc1)c1ccccc1?
A: Ki [1]: 1.04 µM; Ratio Ki (Rattus norvegicus [2]): 6.5; Ratio Ki [3]: 0.25; Ratio Ki (Rattus norvegicus [4]): 35.7; Ki [5]: 1.73 µM; Ki [7]: 0.266 µM; Ki [6]: 9.51 µM

Q: For O[C@@H](CCN1CCN2C[C@@H]1CC[C@H]2C(c1ccccc1)c1ccccc1)c1ccc(F)cc1, which Ki [1] is on record?
A: 0.0135 µM

Q: What about the Ratio Ki (Rattus norvegicus [2]) of the same compound?
A: 48.4

Q: And the Ratio Ki [3]?
A: 0.63

Q: And the Ratio Ki (Rattus norvegicus [4])?
A: 172

Q: And the Ki [5]?
A: 0.418 µM

Q: And the Ki [7]?
A: 0.00863 µM

Q: What about the Ki [6] of the same compound?
A: 1.48 µM

Q: With O[C@@H](Cc1ccccc1)CN1CCN2C[C@@H]1CC[C@H]2C(c1ccccc1)c1ccccc1 as the compound, how does the Ki [1] read?
A: 0.047 µM

Q: And the Ratio Ki (Rattus norvegicus [2])?
A: 15.4

Q: What about the Ratio Ki [3] of the same compound?
A: 0.35

Q: What about the Ratio Ki (Rattus norvegicus [4]) of the same compound?
A: 615

Q: And the Ki [5]?
A: 0.259 µM

Q: And the Ki [7]?
A: 0.0168 µM

Q: And the Ki [6]?
A: 10.3 µM

Q: What does the source list for COc1ccc(CN2CCN3C[C@@H]2CC[C@H]3C(c2ccccc2)c2ccccc2)cc1?
A: Ki [1]: 0.0225 µM; Ki [7]: 0.0184 µM

Q: What does the source list for N#Cc1ccc(CN[C@H]2CC[C@@H](C(c3ccccc3)c3ccccc3)NC2)cc1?
A: Ki [1]: 0.0113 µM; Ki [7]: 0.0091 µM

Q: What does the source list for O[C@H](Cc1ccccc1)CN1CCN2C[C@@H]1CC[C@H]2C(c1ccccc1)c1ccccc1?
A: Ki [1]: 0.148 µM; Ratio Ki (Rattus norvegicus [2]): 8.8; Ratio Ki [3]: 0.56; Ratio Ki (Rattus norvegicus [4]): 135; Ki [5]: 0.73 µM; Ki [7]: 0.0829 µM; Ki [6]: 11.2 µM

Q: Which results are given for O[C@H](CN1CCN2C[C@@H]1CC[C@H]2C(c1ccccc1)c1ccccc1)c1ccc(F)cc1?
A: Ki [1]: 0.649 µM; Ratio Ki (Rattus norvegicus [2]): 4.5; Ratio Ki [3]: 0.24; Ratio Ki (Rattus norvegicus [4]): 45.9; Ki [5]: 0.728 µM; Ki [7]: 0.16 µM; Ki [6]: 7.34 µM

Q: O[C@H](CCN1CCN2C[C@@H]1CC[C@H]2C(c1ccccc1)c1ccccc1)c1ccc(F)cc1 was tested. Which Ki [1] did it give?
A: 0.0199 µM

Q: What about the Ratio Ki (Rattus norvegicus [2]) of the same compound?
A: 9.2

Q: What about the Ratio Ki [3] of the same compound?
A: 2.1

Q: And the Ratio Ki (Rattus norvegicus [4])?
A: 284

Q: And the Ki [5]?
A: 0.388 µM

Q: What about the Ki [7] of the same compound?
A: 0.0418 µM

Q: What about the Ki [6] of the same compound?
A: 11.9 µM

Q: How did the Ratio Ki [3] turn out when O[C@@H](CN[C@H]1CC[C@@H](C(c2ccccc2)c2ccccc2)NC1)Cc1ccccc1 was run?
A: 0.78

Q: What about the Ki [5] of the same compound?
A: 0.17 µM

Q: What about the Ki [7] of the same compound?
A: 0.0106 µM

Q: And the Ki [6]?
A: 1.39 µM

Q: How did the Ratio Ki (Rattus norvegicus [2]) turn out when O[C@@H](CN[C@H]1CC[C@@H](C(c2ccccc2)c2ccccc2)NC1)c1ccc(F)cc1 was run?
A: 6

Q: What about the Ratio Ki (Rattus norvegicus [4]) of the same compound?
A: 12.2

Q: What about the Ki [5] of the same compound?
A: 1.44 µM

Q: What about the Ki [6] of the same compound?
A: 2.9 µM
